# Measured values as given in the RNAGym collection of RNA variant scans (doi:10.1126/science.aae0568).
# This sample holds only a part of the variants without activity.
# B1: tRNA (parent)
# chain: GUUCCGUUGGCGUAAUGGUAACGCGUCUCCCUCCUAAGGAGAAGACUGCGGGUUCGAGUCCCGUACGGAACG
# Variants of: B1
# Assay: yeast fitness relative to wild type (ratio to wild type); higher = fitter; tRNA-Arg(CCU), competitive growth, 37 C, YPD
# In short: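 Variants of the tRNA-Arg(CCU) gene, chemically synthesised with a 3% per-site mutation rate at 69 sites, were placed at the native genomic locus in Saccharomyces cerevisiae. The pooled strains were competed in YPD at 37°C for 24 hours in six parallel replicates. Gene amplicons from the start population and from each end population were read by 100-nucleotide paired-end sequencing. Darwinian fitness relative to wild type came from changes in genotype frequencies; genotypes needed ≥ 100 starting reads, and estimates < 0.5 were set to 0.5.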
row,Variant,yeast fitness
1,U16A C33U A36G G38C,≤ 0.5
2,A15U C30U C62U,0.572
3,U16A A21U C24A,≤ 0.5
4,U16A C31A A69C,0.633
5,A15U G56C,0.549
6,A15U G56U,0.657
7,U16A C30G A40G U54C,≤ 0.5
8,U16A C22U A69U,0.64
9,U16A C30U G56C,≤ 0.5
10,U16A C30U A40C G68A,0.594
11,U16A A45G G50A,≤ 0.5
12,U16A C31A C33G G38A,≤ 0.5
13,U16A C24U G44C C61U,0.66
14,U16A C33G G58A G68C,≤ 0.5
15,A15U G18C C29G U64A A69C,0.598
16,U16A A21G C31U C34G A45C C66G,≤ 0.5
17,A15U C33G C34G A45U G51A,≤ 0.5
18,U16A C33A U53A G63A,≤ 0.5
19,U16A C49G A69U,≤ 0.5
20,A15U C27U G48C A69G A70U,≤ 0.5
21,A15U U35A A43G G67C,≤ 0.5

row,Variant,yeast fitness
1,U16A C30U A42U,0.618
2,A15U U54G,0.539
3,A15U U54C,0.703
4,U16A C30A A69U,0.979
5,A15U G18C C29G,0.571
6,A15U C30G C34U,0.71
7,A15U C29A C34G,≤ 0.5
8,U16A A21C G44A U59A,0.847
9,A15U G25C U59A,≤ 0.5
10,A15U U19C C31A G41C,0.596
11,A15U C34A G39C A40C G56C C61G C62G G68C,0.533
12,U16A C24U C55U,0.913
13,U16A A57C,0.668
14,U16A A57U,0.732
15,U16A A57G,0.974
16,U16A C22U U26C U54G,≤ 0.5
17,U16A C29U A45G C46U A69U,≤ 0.5
18,A15U U28A C33G,0.561
19,A15U C33G G52A A65G,≤ 0.5
20,A15U U32G G44A,0.555
21,U16A C34U A57G C60A,≤ 0.5

row,Variant,yeast fitness
1,U16A C27U G38A C60G A65C,≤ 0.5
2,A15U C34U G41C A69G,≤ 0.5
3,U16A A21C A37C G68A,0.551
4,A15U G25C C61U G63C,0.545
5,A15U G38C G51C A70C,≤ 0.5
6,A15U C27A C62U A65C A69C,≤ 0.5
7,A15U C55G U64C A65C,≤ 0.5
8,U16A C30G G44C C61A,≤ 0.5
9,U16A A21C C34A A37C G68A,≤ 0.5
10,U16A C22G C34U G51A,≤ 0.5
11,A15U G48C G67C,≤ 0.5
12,A15U U16G C55A A57C U59C,≤ 0.5
13,A15U C46U U54C,0.684
14,U16A C30G G44C,≤ 0.5
15,A15U G25A G44C G52A,≤ 0.5
16,A15U C27U U47C G68C,≤ 0.5
17,A15U G18C C55U A69C,≤ 0.5
18,A15U G67A A69U,0.558
19,A15U G23C C33A G67C,≤ 0.5
20,U16A C29G A42G C46G A65U,≤ 0.5
21,A15U C31U U35A A36C U53A G68C,≤ 0.5

row,Variant,yeast fitness
1,U16A A21G C27G A57G,≤ 0.5
2,A15U G50A,0.708
3,A15U G58A C66G,0.943
4,U16A C27A C62G,≤ 0.5
5,U16A A21C G58A,≤ 0.5
6,A15U C33G,0.551
7,A15U G25C C49G U59G,≤ 0.5
8,A15U G38C G39A A43C U54C C60G A65C,≤ 0.5
9,A15U U19C C31U A40C,≤ 0.5
10,U16A A37U C62G,≤ 0.5
11,U16A A37U C62A,≤ 0.5
12,U16A C24U C34G G38C,≤ 0.5
13,U16A A21U A45C,≤ 0.5
14,A15U C34G C55U A69C,≤ 0.5
15,A15U U19A A20G A40U A43U C60G C62U A69G,≤ 0.5
16,U16A C34A C60A,0.574
17,U16A C24U C33U A36U A40U,≤ 0.5
18,U16A A65C,0.939
19,U16A C27G U64C C66U G67A,≤ 0.5
20,A15U C29A C49G A69U,≤ 0.5
21,U16A C30A U35G,≤ 0.5
